17 compounds from ChEMBL document CHEMBL1152337, “Antimicrobial ambiguine isonitriles from the cyanobacterium Fischerella ambigua” (J Nat Prod, 2009) can be followed below.

Assay [1] has as its system Mycobacterium tuberculosis. The assay is described as follows: Antimicrobial activity against Mycobacterium tuberculosis H37Rv by microplate Alamar blue assay. The format is functional. The procedure, abridged: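 Virulent H37Rv strain in a microplate Alamar blue assay. MIC defined as the lowest concentration giving at least 90% growth inhibition.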
On the technique in general: The colour change of resazurin is a common sign of viable cells or microbes.

A further assay relates to Vero. The assay is described as follows: Cytotoxicity against african green monkey Vero cells. The format is cell-based. The note with it: Chlorocebus sabaeus.
Another assay concerns Staphylococcus aureus. In words: Antimicrobial activity against Staphylococcus aureus by broth microdilution assay. It is filed as functional.
A further assay relates to Bacillus anthracis. The assay is described as follows: Antimicrobial activity against Bacillus anthracis. It is filed as functional. The gist of the method: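 Compounds tested over 100 µg/mL down to 48.8 ng/mL. MIC taken as the lowest concentration preventing visible bacterial growth.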
Assay [2] concerns Mycolicibacterium smegmatis. In words: Antimicrobial activity against Mycobacterium smegmatis by broth microdilution assay. It is filed as functional. For orientation: In broth dilution the organism is exposed to a series of concentrations in liquid medium.
The next assay deals with Candida albicans. The assay is described as follows: Antimicrobial activity against Candida albicans by broth microdilution assay. The format is functional.
Assay [3] in a line: Selectivity ratio of MIC for Mycobacterium tuberculosis H37Rv to MIC for Bacillus anthracis. It is filed as functional.

≈ marks a conversion by molar mass, not a printed value. Where only a bound is given, the exact number is not on record here.

Regarding `[C-]#[N+][C@]12[C@@H](O)[C@H](O)C(C)(C)c3[nH]c4cccc5c4c3[C@]1(O)[C@H](C[C@@H](Cl)[C@]2(C)C=C)C5(C)C` [AMBIGUINE F ISONITRILE], the MIC – broadly, the smallest concentration in the dilution series that meets the test's criterion for growth inhibition – in assay [1] turned out to be 61.2 µM (≈ 27.8 µg/mL). Besides, in the assay on Vero, inhibition was half-maximal at 57.9 µM (IC50).

Turning to GENTAMICIN, in the assay on Staphylococcus aureus, it took 1.4 µM to inhibit growth (MIC).

As to `[C-]#[N+][C@@H]1[C@@H]2c3c[nH]c4cccc(c34)C(C)(C)[C@H]2C[C@@H](Cl)[C@]1(C)C=C` [HAPALINDOLE G], the MIC is 6.8 µM (≈ 2.3 µg/mL) in assay [1]; > 128 µM against Bacillus anthracis; > 128 µM in the assay on Staphylococcus aureus; 34 µM (≈ 11.5 µg/mL) in assay [2]; > 128 µM with Candida albicans. For the same compound, the IC50 (usually the concentration that inhibits the measured activity by half) with Vero is > 128 µM. Also, the Ratio in assay [3] came out at 50.

In the case of `[C-]#[N+][C@]12[C@H]3O[C@H]3C(C)(C)c3[nH]c4cccc5c4c3[C@]1(O)[C@H](C[C@@H](Cl)[C@]2(C)C=C)C5(C)C` [AMBIGUINE E ISONITRILE], the MIC in assay [1] was 21 µM (≈ 9.18 µg/mL); in the assay with Bacillus anthracis, 3.6 µM (≈ 1.57 µg/mL); with Staphylococcus aureus it was 1.5 µM (≈ 0.655 µg/mL); in assay [2], 1.4 µM (≈ 0.612 µg/mL); against Candida albicans it was < 0.9 µM. Inhibition in the assay with Vero was half-maximal at 42.6 µM (IC50).

With `[C-]#[N+][C@@H]1[C@@H]2c3c(C(C)(C)C=C)[nH]c4cccc(c34)C(C)(C)[C@H]2C[C@@H](Cl)[C@]1(C)C=C` [AMBIGUINE A ISONITRILE], the MIC in assay [1] is 46.7 µM (≈ 19 µg/mL); with Bacillus anthracis it was 1 µM (≈ 0.407 µg/mL); with Staphylococcus aureus, 1.8 µM (≈ 0.733 µg/mL); in assay [2], 14.8 µM (≈ 6.02 µg/mL); against Candida albicans it was < 1 µM. The compound further yielded an IC50 with Vero of 26 µM.

On to `[C-]#[N+][C@]12C=CC(C)(C)c3[nH]c4cccc5c4c3[C@]1(O)[C@H](CC[C@]2(C)C=C)C5(C)C` [AMBIGUINE L ISONITRILE], for which the MIC in assay [1] was 11.7 µM (≈ 4.52 µg/mL); in the assay with Bacillus anthracis, 16.2 µM (≈ 6.26 µg/mL); against Staphylococcus aureus it was 10.5 µM (≈ 4.06 µg/mL); in assay [2], 29.3 µM (≈ 11.3 µg/mL); in the assay on Candida albicans, < 1 µM. In the assay on Vero, this compound returned an IC50 of 44.6 µM.

Consider `COc1c(N2C[C@@H]3CCCN[C@@H]3C2)c(F)cc2c(=O)c(C(=O)O)cn(C3CC3)c12` [MOXIFLOXACIN], for which, in assay [2], 0.7 µM (≈ 0.281 µg/mL) was the least that counted as inhibitory (MIC).

For `[C-]#[N+][C@]12C[C@@H](O)C(C)(C)c3[nH]c4cccc5c4c3[C@]1(O)[C@H](CC[C@]2(C)C=C)C5(C)C` [AMBIGUINE N ISONITRILE], the MIC in assay [1] was 27.1 µM (≈ 11 µg/mL); with Bacillus anthracis, 30.9 µM (≈ 12.5 µg/mL); against Staphylococcus aureus, 5.5 µM (≈ 2.23 µg/mL); in assay [2] it was 48.8 µM (≈ 19.7 µg/mL); in the assay on Candida albicans it was < 1 µM. Also, in the assay with Vero, the IC50 was determined as 118 µM.

In assay [1], `CO[C@H]1/C=C/O[C@@]2(C)Oc3c(C)c(O)c4c(O)c(c(/C=N/N5CCN(C)CC5)c(O)c4c3C2=O)NC(=O)/C(C)=C\C=C\[C@H](C)[C@H](O)[C@@H](C)[C@@H](O)[C@@H](C)[C@H](OC(C)=O)[C@@H]1C` [RIFAMPIN] displayed a minimum inhibitory concentration (MIC) of 0.1 µM (≈ 0.0823 µg/mL). Also, inhibition with Vero was half-maximal at 97.9 µM (IC50).

Take `[C-]#[N+][C@@H]1[C@]2(O)c3c(C(C)(C)C=C)[nH]c4cccc(c34)C(C)(C)[C@H]2CC[C@]1(C)C=C` [AMBIGUINE C ISONITRILE]: the minimum inhibitory concentration (MIC) was 7 µM (≈ 2.72 µg/mL) in assay [1]; 16.1 µM (≈ 6.26 µg/mL) in the assay on Bacillus anthracis; 7.4 µM (≈ 2.88 µg/mL) in the assay on Staphylococcus aureus; 59.6 µM (≈ 23.2 µg/mL) in assay [2]; < 1 µM in the assay on Candida albicans. The same compound registered an IC50 with Vero of 78.3 µM.

Turning to `[C-]#[N+][C@H]1[C@@](C)(C=C)[C@H](Cl)C[C@@H]2C(C)(C)c3cccc4[nH]c(C(C)(C)C=C)c(c34)[C@]21O` [AMBIGUINE B ISONITRILE], the minimal inhibitory concentration (MIC) against Bacillus anthracis was 3.7 µM (≈ 1.57 µg/mL); with Staphylococcus aureus it was 10.9 µM (≈ 4.61 µg/mL); in assay [2], 27.8 µM (≈ 11.8 µg/mL); with Candida albicans, 1.7 µM (≈ 0.719 µg/mL). For the same compound, in the assay with Vero, the IC50 is 58.6 µM.

Turning to `[C-]#[N+][C@]12C[C@@H](O)C(C)(C)c3[nH]c4cccc5c4c3[C@]1(O)[C@H](C[C@@H](Cl)[C@]2(C)C=C)C5(C)C` [AMBIGUINE M ISONITRILE], the minimum inhibitory concentration (MIC) in assay [1] is 7.5 µM (≈ 3.29 µg/mL); with Bacillus anthracis it was 28.5 µM (≈ 12.5 µg/mL); against Staphylococcus aureus, 4.7 µM (≈ 2.06 µg/mL); in assay [2] it was 25.8 µM (≈ 11.3 µg/mL); in the assay with Candida albicans it was 1.1 µM (≈ 0.483 µg/mL). Besides, in the assay on Vero, half-maximal inhibition (IC50) required 79.8 µM.

As for `[C-]#[N+][C@]12C=CC(C)(C)c3[nH]c4cccc5c4c3[C@]1(O)[C@H](C[C@@H](Cl)[C@]2(C)C=C)C5(C)C` [AMBIGUINE K ISONITRILE], the MIC in assay [1] was 6.6 µM (≈ 2.78 µg/mL); with Bacillus anthracis it was 7.4 µM (≈ 3.12 µg/mL); against Staphylococcus aureus, 4.6 µM (≈ 1.94 µg/mL); in assay [2] it was 23.7 µM (≈ 9.98 µg/mL); against Candida albicans it was < 0.9 µM. The compound further displayed an IC50 with Vero of 53.2 µM.

As to `CC(=O)N1CCN(c2ccc(OCC3COC(Cn4ccnc4)(c4ccc(Cl)cc4Cl)O3)cc2)CC1` (stereo not given) [KETOCONAZOLE], inhibition of growth in the assay with Candida albicans (MIC) required 0.03 µM (≈ 0.0159 µg/mL).

On to `[C-]#[N+][C@@H]1[C@H]2c3c[nH]c4cccc(c34)C(C)(C)[C@@H]2CC[C@]1(C)C=C` [HAPALINDOLE H], for which the minimal inhibitory concentration (MIC) was 58.8 µM (≈ 17.9 µg/mL) in assay [1]; > 128 µM with Bacillus anthracis; > 128 µM in the assay with Staphylococcus aureus; 39.6 µM (≈ 12.1 µg/mL) in assay [2]; 5.1 µM (≈ 1.55 µg/mL) against Candida albicans. In addition, in the assay on Vero, the half-maximal inhibitory concentration (IC50) is > 128 µM.

Take `[C-]#[N+][C@]12[C@H](O)C(=O)C(C)(C)c3[nH]c4cccc5c4c3[C@]1(O)[C@H](C[C@@H](Cl)[C@]2(C)C=C)C5(C)C` [AMBIGUINE O ISONITRILE]: in the assay on Bacillus anthracis, the MIC is 13.8 µM (≈ 6.25 µg/mL). Moreover, the IC50 with Vero came out at 80.7 µM.

`O=C(O)c1cn(C2CC2)c2cc(N3CCNCC3)c(F)cc2c1=O` [CIPROFLOXACIN] returned a minimum inhibitory concentration (MIC) against Bacillus anthracis of 0.2 µM (≈ 0.0663 µg/mL).
